Data reported in ChEMBL document CHEMBL1221409, “Antioxidant and anti-inflammatory phenylpropanoid derivatives from Calamus quiquesetinervius” (J Nat Prod, 2010).

How the values were obtained:
[1] = Cytotoxicity against LPS-stimulated mouse RAW264.7 cells assessed as cell viability upto 100 uM by MTS assay; format: cell-based; conditions: LPS-stimulated RAW264.7 cells, read-out: Activity
Procedure, shortened: (§1)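 RAW 264.7 cells were incubated 24 h with the agent at various concentrations up to 100 µM, with or without LPS in the medium. Cell viability was read by MTS assay.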

[2] = Antioxidant activity assessed as superoxide radical scavenging activity by chemiluminescence analysis; format: functional
Procedure, shortened: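 Superoxide (·O2−) scavenging was tested with Trolox and quercetin as positive controls. Values are from three replicates, reported as means ± SD.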

[3] = Cytotoxicity against mouse RAW264.7 cells assessed as cell viability upto 100 uM by MTS assay; format: cell-based; conditions: read-out: Activity; procedure, shortened: as §1
RAW264.7 = assay: Antiinflammatory activity against LPS-stimulated mouse RAW264.7 cells assessed as inhibition of NO production after 24 hrs; format: functional, cell-based; conditions: RAW264.7, 24 h
Procedure, shortened: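 RAW 264.7 macrophages were stimulated with LPS in the presence of the test agent for 24 h. Inhibition of NO production was expressed as IC50, with quercetin as the reference.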

[4] = tested on: Radical scavenging activity; assay: Antioxidant activity assessed as DPPH radical scavenging activity after 30 mins by ELISA reader; format: functional
Procedure, shortened: (§2)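 Radical scavenging was tested with Trolox and quercetin as positive controls. Values are from three replicates, reported as means ± SD and expressed as IC50.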

[5] = Antioxidant activity assessed as hydroxyl radical scavenging activity by chemiluminescence analysis; format: functional; procedure, shortened: as §2

| SMILES | IC50 [2] [µM] | IC50 (RAW264.7) [µM] | IC50 [4] [µM] | IC50 [5] [µM] | viability [1] [%] | viability [3] [%] |
| --- | --- | --- | --- | --- | --- | --- |
| COc1cc(/C=C/C(=O)OC[C@H]2O[C@@](CO)(O[C@H]3O[C@H](CO)[C@@H](OC(=O)/C=C/c4ccc(O)c(OC)c4)[C@H](O)[C@H]3OC(C)=O)[C@@H](OC(=O)/C=C/c3ccc(O)c(OC)c3)[C@@H]2O)ccc1O | 184 | 42.1 | 69.1 | 3.6 | > 90 | > 90 |
| Cc1c(C)c2c(c(C)c1O)CCC(C)(C(=O)O)O2 (configuration not stated) [TROLOX] | 25.3 |  | 32.9 | 4.31 |  |  |
| COc1cc(/C=C/C(=O)OC[C@H]2O[C@@](CO)(O[C@H]3O[C@H](CO)[C@@H](OC(=O)/C=C/c4ccc(O)cc4)[C@H](O)[C@H]3OC(C)=O)[C@@H](OC(=O)/C=C/c3ccc(O)c(OC)c3)[C@@H]2O)ccc1O | > 200 | 9.2 | 68.4 | 5.5 | > 90 | > 90 |
| O=c1c(O)c(-c2ccc(O)c(O)c2)oc2cc(O)cc(O)c12 [QUERCETIN] |  | 34.5 |  |  |  |  |
| COc1cc(/C=C/C(=O)OC[C@H]2O[C@@](CO)(O[C@H]3O[C@H](COC(C)=O)[C@@H](OC(=O)/C=C/c4ccc(O)c(OC)c4)[C@H](O)[C@H]3O)[C@@H](OC(=O)/C=C/c3ccc(O)c(OC)c3)[C@@H]2O)ccc1O | > 200 | 60.3 | 99.6 | 7.4 | > 90 | > 90 |
| COc1cc(/C=C/C(=O)OC[C@H]2O[C@@](CO)(O[C@H]3O[C@H](COC(C)=O)[C@@H](OC(=O)/C=C/c4ccc(O)cc4)[C@H](O)[C@H]3O)[C@@H](OC(=O)/C=C/c3ccc(O)c(OC)c3)[C@@H]2O)ccc1O | > 200 | 9.5 | 64.4 | 8.4 | > 90 | > 90 |
| COc1cc([C@H]2Oc3c(OC)cc(/C=C/COC(=O)c4ccc(O)cc4)cc3[C@@H]2COC(=O)c2ccc(O)cc2)cc(OC)c1O [QUIQUESETINERVIUSIN B] | > 200 | 223 |  | 25.7 | > 90 | > 90 |
| COc1cc(/C=C/C(=O)OC[C@H]2O[C@@](CO)(O[C@H]3O[C@H](CO)[C@@H](OC(=O)/C=C/c4ccc(O)c(OC)c4)[C@H](O)[C@H]3O)[C@@H](OC(=O)/C=C/c3ccc(O)c(OC)c3)[C@@H]2O)ccc1O | > 200 | 78.1 | 62.5 | 6.8 | > 90 | > 90 |

More lines, main results first:

| IC50 [2] [µM] | IC50 (RAW264.7) [µM] | IC50 [4] [µM] | IC50 [5] [µM] | SMILES | viability [1] [%] | viability [3] [%] |
| --- | --- | --- | --- | --- | --- | --- |
| > 200 | 95.7 | > 100 | 16.6 | CCO[C@H](c1ccc(O)c(OC)c1)[C@H](COC(=O)c1ccc(O)cc1)Oc1ccc(/C=C/COC(=O)c2ccc(O)cc2)cc1OC (relative stereo) [QUIQUESETINERVIUSIN C] | > 90 | > 90 |
| > 200 | 69 | > 100 | 19.1 | COc1cc(C2Oc3c(OC)cc(/C=C/C=O)cc3C2COC(=O)c2ccc(O)cc2)ccc1O (configuration not stated) | > 90 | > 90 |
| > 200 | 29.5 | > 100 | 13.3 | COc1cc([C@H](O)[C@H](CO)Oc2c(OC)cc(-c3cc(=O)c4c(O)cc(O)cc4o3)cc2OC)ccc1O [SALCOLIN B] | > 90 | > 90 |
| > 200 | 23.4 |  | 23.7 | COc1cc([C@H]2Oc3c(OC)cc(/C=C/COC(=O)c4ccc(O)cc4)cc3[C@@H]2COC(=O)c2ccc(O)cc2)ccc1O [QUIQUESETINERVIUSIN A] | > 90 | > 90 |
